Laboratory results from ChEMBL document CHEMBL5365503, “Design and Synthesis of 1,3,5-Triazines or Pyrimidines Containing Dithiocarbamate Moiety as PI3Kα Selective Inhibitors” (ACS Med Chem Lett, 2023).

Assays:
[1] = biological target: Phosphatidylinositol 4,5-bisphosphate 3-kinase catalytic subunit alpha isoform (Homo sapiens, UniProt P42336); experiment: Inhibition of N-terminal GST-fused full-length human PI3Kalpha (1 to 1068 residues) expressed in baculovirus expression system using PIP2 as substrate incubated for 1 hr in presence of ATP by ADP-Glo assay
Chain of Phosphatidylinositol 4,5-bisphosphate 3-kinase catalytic subunit alpha isoform (P42336 whole entry, the tested form may be a part, canonical isoform): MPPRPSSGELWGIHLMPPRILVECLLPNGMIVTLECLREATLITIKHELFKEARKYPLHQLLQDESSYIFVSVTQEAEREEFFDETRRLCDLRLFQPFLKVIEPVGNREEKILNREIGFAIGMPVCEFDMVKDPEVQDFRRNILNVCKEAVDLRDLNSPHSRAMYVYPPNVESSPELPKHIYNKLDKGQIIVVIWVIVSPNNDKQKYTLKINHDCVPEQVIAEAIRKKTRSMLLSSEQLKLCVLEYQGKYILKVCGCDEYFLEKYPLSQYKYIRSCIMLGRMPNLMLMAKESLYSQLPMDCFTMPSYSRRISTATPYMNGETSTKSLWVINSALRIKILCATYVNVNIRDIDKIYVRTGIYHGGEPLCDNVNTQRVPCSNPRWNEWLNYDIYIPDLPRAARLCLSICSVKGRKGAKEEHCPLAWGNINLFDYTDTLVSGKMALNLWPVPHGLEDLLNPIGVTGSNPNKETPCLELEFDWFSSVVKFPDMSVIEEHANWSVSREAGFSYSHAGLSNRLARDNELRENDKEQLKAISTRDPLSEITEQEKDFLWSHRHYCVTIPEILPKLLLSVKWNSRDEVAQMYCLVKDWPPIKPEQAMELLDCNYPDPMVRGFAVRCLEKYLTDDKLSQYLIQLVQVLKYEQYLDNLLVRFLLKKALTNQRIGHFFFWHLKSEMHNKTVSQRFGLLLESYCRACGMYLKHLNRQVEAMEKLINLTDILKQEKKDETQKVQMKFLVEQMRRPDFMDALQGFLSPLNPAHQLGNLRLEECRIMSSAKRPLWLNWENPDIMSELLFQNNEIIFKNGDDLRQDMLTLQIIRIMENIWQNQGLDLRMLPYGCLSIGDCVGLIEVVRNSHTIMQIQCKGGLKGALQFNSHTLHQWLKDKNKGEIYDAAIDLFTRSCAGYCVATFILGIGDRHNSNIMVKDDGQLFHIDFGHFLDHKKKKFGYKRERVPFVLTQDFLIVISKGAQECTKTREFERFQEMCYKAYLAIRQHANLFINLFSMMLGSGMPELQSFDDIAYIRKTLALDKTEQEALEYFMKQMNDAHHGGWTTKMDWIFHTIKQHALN

HCT-116 = experiment: Antiproliferative activity against human HCT-116 cells assessed as inhibition of cell proliferation incubated for 96 hrs by MTT assay; format: functional, cell-based; settings: HCT-116, 96 h
U-87 MG [2] = experiment: Antiproliferative activity against human U-87 MG cells assessed as inhibition of cell proliferation incubated for 96 hrs by MTT assay; format: functional, cell-based, U-87MG ATCC
[3] = biological target: Phosphatidylinositol 4,5-bisphosphate 3-kinase catalytic subunit beta isoform (Homo sapiens, UniProt P42338); experiment: Inhibition of N-terminal 6xHis-tagged recombinant, full length human PI3Kbeta by ADP-Glo assay
Chain of Phosphatidylinositol 4,5-bisphosphate 3-kinase catalytic subunit beta isoform (P42338 whole entry, canonical isoform): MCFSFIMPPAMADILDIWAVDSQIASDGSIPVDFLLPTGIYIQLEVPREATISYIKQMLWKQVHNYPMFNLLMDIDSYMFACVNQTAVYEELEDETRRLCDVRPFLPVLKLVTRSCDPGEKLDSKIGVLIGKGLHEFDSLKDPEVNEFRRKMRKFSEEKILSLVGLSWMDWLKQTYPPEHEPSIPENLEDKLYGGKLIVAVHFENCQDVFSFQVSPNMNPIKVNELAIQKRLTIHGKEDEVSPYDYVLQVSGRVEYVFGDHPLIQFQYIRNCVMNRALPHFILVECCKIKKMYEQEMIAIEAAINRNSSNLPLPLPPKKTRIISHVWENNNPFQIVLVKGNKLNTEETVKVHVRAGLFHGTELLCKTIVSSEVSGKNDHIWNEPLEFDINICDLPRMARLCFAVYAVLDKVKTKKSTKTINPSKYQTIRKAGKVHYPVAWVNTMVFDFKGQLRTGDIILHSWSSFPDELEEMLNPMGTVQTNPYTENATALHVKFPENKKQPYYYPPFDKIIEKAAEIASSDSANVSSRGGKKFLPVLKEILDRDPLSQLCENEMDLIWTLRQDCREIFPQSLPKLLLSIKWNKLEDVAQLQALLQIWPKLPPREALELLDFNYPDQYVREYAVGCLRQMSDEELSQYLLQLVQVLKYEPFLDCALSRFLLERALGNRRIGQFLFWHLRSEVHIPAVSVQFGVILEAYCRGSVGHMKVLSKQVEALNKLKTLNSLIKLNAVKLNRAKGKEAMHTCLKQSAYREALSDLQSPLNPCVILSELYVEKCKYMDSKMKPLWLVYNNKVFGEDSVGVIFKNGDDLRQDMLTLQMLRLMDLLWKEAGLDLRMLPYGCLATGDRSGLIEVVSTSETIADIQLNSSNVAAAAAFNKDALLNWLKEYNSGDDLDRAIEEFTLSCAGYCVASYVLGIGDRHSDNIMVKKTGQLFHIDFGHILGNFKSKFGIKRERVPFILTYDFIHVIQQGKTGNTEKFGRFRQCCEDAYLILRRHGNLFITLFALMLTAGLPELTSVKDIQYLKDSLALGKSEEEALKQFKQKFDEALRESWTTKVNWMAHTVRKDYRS

[4] = biological target: T1, Phosphatidylinositol 4,5-bisphosphate 3-kinase catalytic subunit delta isoform (Homo sapiens, UniProt O00329); experiment: Inhibition of N-terminal 6xHis-tagged recombinant full-length human PI3Kdelta expressed in baculovirus infected Sf21 insect cells by ADP-Glo assay
T1 sequence (O00329 whole entry): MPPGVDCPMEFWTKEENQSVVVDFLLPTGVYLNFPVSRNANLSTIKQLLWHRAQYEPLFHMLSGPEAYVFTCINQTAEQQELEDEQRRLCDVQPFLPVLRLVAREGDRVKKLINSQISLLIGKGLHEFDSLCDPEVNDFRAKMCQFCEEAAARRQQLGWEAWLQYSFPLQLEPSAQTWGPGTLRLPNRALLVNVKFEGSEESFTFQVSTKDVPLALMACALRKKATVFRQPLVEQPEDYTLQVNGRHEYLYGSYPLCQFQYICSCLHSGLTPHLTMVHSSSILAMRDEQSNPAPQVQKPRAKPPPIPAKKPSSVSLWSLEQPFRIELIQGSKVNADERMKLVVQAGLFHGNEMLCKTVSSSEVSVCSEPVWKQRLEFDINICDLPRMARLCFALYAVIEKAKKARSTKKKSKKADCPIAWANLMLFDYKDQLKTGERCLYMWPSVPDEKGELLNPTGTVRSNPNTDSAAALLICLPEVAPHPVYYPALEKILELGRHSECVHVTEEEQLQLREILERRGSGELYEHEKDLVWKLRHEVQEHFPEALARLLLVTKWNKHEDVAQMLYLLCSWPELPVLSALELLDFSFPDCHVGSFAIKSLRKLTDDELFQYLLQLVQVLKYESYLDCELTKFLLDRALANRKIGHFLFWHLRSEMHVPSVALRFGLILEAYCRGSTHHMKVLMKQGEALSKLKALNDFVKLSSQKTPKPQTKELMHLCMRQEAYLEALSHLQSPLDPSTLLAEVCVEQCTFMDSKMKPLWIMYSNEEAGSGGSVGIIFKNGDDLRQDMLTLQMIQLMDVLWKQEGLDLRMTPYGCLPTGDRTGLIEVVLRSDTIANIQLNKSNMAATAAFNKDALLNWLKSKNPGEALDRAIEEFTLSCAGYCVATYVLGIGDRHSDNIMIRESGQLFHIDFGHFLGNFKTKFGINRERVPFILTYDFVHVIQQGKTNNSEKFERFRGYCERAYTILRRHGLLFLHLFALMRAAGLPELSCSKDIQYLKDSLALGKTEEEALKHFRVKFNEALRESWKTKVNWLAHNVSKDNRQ

[5] = biological target: Phosphatidylinositol 4,5-bisphosphate 3-kinase catalytic subunit gamma isoform (Homo sapiens, UniProt P48736); experiment: Inhibition of human PI3Kgamma expressed in baculovirus infected Sf21 insect cells by ADP-Glo assay
Chain of Phosphatidylinositol 4,5-bisphosphate 3-kinase catalytic subunit gamma isoform (P48736 whole entry, canonical isoform): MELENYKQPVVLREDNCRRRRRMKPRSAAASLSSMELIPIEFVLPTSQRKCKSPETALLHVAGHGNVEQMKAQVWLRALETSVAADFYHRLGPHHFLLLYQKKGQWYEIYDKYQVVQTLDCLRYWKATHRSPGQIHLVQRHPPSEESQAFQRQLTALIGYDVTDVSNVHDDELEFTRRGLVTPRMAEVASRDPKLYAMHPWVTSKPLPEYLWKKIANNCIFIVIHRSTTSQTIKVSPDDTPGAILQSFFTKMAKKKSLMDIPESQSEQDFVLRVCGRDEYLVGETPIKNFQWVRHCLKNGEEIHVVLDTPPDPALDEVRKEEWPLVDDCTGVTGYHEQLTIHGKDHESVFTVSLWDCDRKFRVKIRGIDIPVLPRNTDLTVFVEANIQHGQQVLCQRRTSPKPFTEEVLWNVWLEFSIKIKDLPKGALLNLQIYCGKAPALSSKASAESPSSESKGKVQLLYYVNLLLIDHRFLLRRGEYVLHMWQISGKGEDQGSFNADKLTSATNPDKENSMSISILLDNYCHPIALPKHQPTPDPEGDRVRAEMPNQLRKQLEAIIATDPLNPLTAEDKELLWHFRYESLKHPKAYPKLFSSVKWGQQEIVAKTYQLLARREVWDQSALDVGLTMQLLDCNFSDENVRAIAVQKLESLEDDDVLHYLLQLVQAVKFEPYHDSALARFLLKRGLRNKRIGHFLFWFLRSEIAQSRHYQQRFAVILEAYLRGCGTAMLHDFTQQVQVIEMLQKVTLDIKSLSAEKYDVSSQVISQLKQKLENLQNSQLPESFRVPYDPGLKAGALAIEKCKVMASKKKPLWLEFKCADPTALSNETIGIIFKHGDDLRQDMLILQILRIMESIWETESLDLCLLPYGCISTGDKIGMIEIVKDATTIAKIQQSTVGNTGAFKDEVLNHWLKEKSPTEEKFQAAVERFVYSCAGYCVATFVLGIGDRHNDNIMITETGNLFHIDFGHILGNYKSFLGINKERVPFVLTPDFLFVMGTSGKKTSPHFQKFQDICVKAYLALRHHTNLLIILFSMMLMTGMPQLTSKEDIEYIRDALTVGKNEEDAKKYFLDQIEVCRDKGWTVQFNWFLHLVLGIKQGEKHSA

U-87 MG [6] = experiment: Antitumor activity against human U-87 MG cells xenografted in BALB/c mouse assessed as tumor growth inhibition at 40 mg/kg/day, ip for 16 days relative to control; format: functional, U-87MG ATCC; settings: 384 h, time 16 day, read-out: TGI
Procedure, shortened: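 U87-MG xenografts in mice; dosing began once mean tumor volume reached about 100 mm³. Given 40 mg/kg/day intraperitoneally, once daily for 16 days.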

[7] = Metabolic stability in rat liver microsomes assessed as half life […] measured upto 60 mins in presence of NADPH by LC-MS/MS analysis; format: ADME, Microsome
[8] = Metabolic stability in rat liver assessed as intrinsic clearance […] measured upto 60 mins in presence of NADPH by LC-MS/MS analysis; format: ADME; settings: read-out: CLH
[9] = Metabolic stability in rat liver microsomes assessed as intrinsic clearance […] measured upto 60 mins in presence of NADPH by LC-MS/MS analysis; format: ADME, Microsome; settings: read-out: CLH
[10] = Metabolic stability in rat liver microsomes assessed as compound remaining […] measured upto 60 mins by LC-MS/MS analysis; format: ADME, Microsome; settings: read-out: Stability
[11] = Metabolic stability in rat liver microsomes assessed as compound remaining […] measured upto 60 mins in presence of NADPH by LC-MS/MS analysis; format: ADME, Microsome; settings: read-out: Stability
[12] = Toxicity in BALB/c mouse xenografted with human U-87 MG cells assessed as body weight loss at 40 mg/kg/day, ip for 16 days; format: organism-based; settings: in vivo, 384 h, time 16 day
Procedure, shortened: (§1)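 U87-MG xenograft mice treated once tumours averaged ~100 mm³. Dosing was 40 mg/kg/day intraperitoneally, once daily for 16 days. Tumour volume and body weight of each mouse were recorded on days 1, 4, 8, 11, 15 and 17.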

[13] = Toxicity in BALB/c mouse xenografted with human U-87 MG cells assessed as animal mortality at 40 mg/kg/day, ip for 16 days; format: organism-based; settings: in vivo, 384 h, time 16 day; procedure, shortened: as §1
[14] = Toxicity in BALB/c mouse xenografted with human U-87 MG cells assessed as drug tolerance at 40 mg/kg/day, ip for 16 days; format: organism-based; settings: in vivo, 384 h, time 16 day; procedure, shortened: as §1

## COc1cccc2c1nc(C(F)F)n2-c1nc(N2CCOCC2)nc(N2CCN(C(=S)SCC(=O)N3CCN(C)CC3)CC2)n1
[1]
  IC50: 1.4 nM
HCT-116
  IC50: 980 nM
U-87 MG [2]
  IC50: 1670 nM

## CCN(CC)C(=O)CSC(=S)N1CCN(c2nc(N3CCOCC3)nc(-n3c(C(F)F)nc4c(OC)cccc43)n2)CC1
[1]
  IC50: 1.1 nM

## COc1cccc2c1nc(C(F)F)n2-c1nc(N2CCOCC2)nc(N2CCN(C(=S)SCC(=O)NC3CC3)CC2)n1
[1]
  IC50: 1.4 nM

## CCN(CC)C(=O)CSC(=S)N1CCN(c2cc(N3CCOCC3)nc(-n3c(C(F)F)nc4c(OC)cccc43)n2)CC1
[1]
  IC50: 1.3 nM

## COc1cccc2c1nc(C(F)F)n2-c1nc(N2CCOCC2)cc(N2CCN(C(=S)SCCN(C)C)CC2)n1
[1]
  IC50: 34 nM

## COCCSC(=S)N1CCN(c2nc(N3CCOCC3)nc(-n3c(C(F)F)nc4c(OC)cccc43)n2)CC1
[1]
  IC50: 21 nM

## COc1cccc2c1nc(C(F)F)n2-c1nc(N2CCOCC2)cc(N2CCN(C(=S)SCC(=O)N(C)C)CC2)n1
[1]
  IC50: 1.8 nM
[3]
  IC50: > 50 nM
HCT-116
  IC50: 2200 nM
U-87 MG [2]
  IC50: 2040 nM
[4]
  IC50: > 50 nM
[5]
  IC50: 33 nM

## COc1cccc2c1nc(C(F)F)n2-c1nc(N2CCOCC2)cc(N2CCN(C(=S)SCC(=O)NC3CCCCC3)CC2)n1
[1]
  IC50: 12 nM

## COc1cccc2c1nc(C(F)F)n2-c1nc(N2CCOCC2)cc(N2CCN(C(=S)SCCN3CCN(C)CC3)CC2)n1
[1]
  IC50: 120 nM

## COCCSC(=S)N1CCN(c2cc(N3CCOCC3)nc(-n3c(C(F)F)nc4c(OC)cccc43)n2)CC1
[1]
  IC50: 17 nM

## COc1cccc2c1nc(C(F)F)n2-c1nc(N2CCOCC2)cc(N2CCN(C(=S)SCC(=O)NC3CCCC3)CC2)n1
[1]
  IC50: 34 nM

## COc1cccc2c1nc(C(F)F)n2-c1nc(N2CCOCC2)nc(N2CCN(C(=S)SCC(=O)N3CCN(S(C)(=O)=O)CC3)CC2)n1
U-87 MG [6]
  inhibition in vivo at 40 mg/kg/day: 42%
[7]
  half-life: 21.5 min
[1]
  IC50: 1.2 nM
[8]
  CLint scaled: 116 mL/min/kg
[9]
  microsomal CLint: 64 µL/min/mg
[10]
  remaining at 1 h: 68.2%
[3]
  IC50: > 50 nM
[11]
  remaining at 1 h: 11.2%
HCT-116
  IC50: 830 nM
[12]
  Activity: Non-Toxic
U-87 MG [2]
  IC50: 1250 nM
[13]
  Activity: Non-Toxic
[4]
  IC50: > 50 nM
[14]
  Activity: Non-Toxic
[5]
  IC50: 42 nM

## COc1cccc2c1nc(C(F)F)n2-c1nc(N2CCOCC2)nc(N2CCN(C(=S)SCC(=O)NC3CCCC3)CC2)n1
[1]
  IC50: 2.8 nM

## COc1cccc2c1nc(C(F)F)n2-c1nc(N2CCOCC2)cc(N2CCN(C(=S)SCC(=O)N3CCCC3)CC2)n1
[1]
  IC50: 1.4 nM
HCT-116
  IC50: 1230 nM
U-87 MG [2]
  IC50: 1990 nM

## COc1cccc2c1nc(C(F)F)n2-c1nc(N2CCOCC2)nc(N2CCN(C(=S)SCC(=O)N3CCCC3)CC2)n1
[1]
  IC50: 0.9 nM

## FC(F)c1nc2ccccc2n1-c1nc(N2CCOCC2)nc(N2CCOCC2)n1 [ZSTK-474]
U-87 MG [6]
  inhibition in vivo at 40 mg/kg/day: 72%
[7]
  half-life: 25.7 min
[8]
  CLint scaled: 97 mL/min/kg
[9]
  microsomal CLint: 54 µL/min/mg
[10]
  remaining at 1 h: 100%
[11]
  remaining at 1 h: 19.6%
HCT-116
  IC50: 710 nM
[12]
  Activity: Non-Toxic
U-87 MG [2]
  IC50: 130 nM
[13]
  Activity: Non-Toxic
[14]
  Activity: Non-Toxic

## COc1cccc2c1nc(C(F)F)n2-c1nc(N2CCOCC2)cc(N2CCN(C(=S)SCC(N)=O)CC2)n1
[1]
  IC50: 2.5 nM

## COc1cccc2c1nc(C(F)F)n2-c1nc(N2CCOCC2)nc(N2CCN(C(=S)SCC(=O)NC3CCC3)CC2)n1
[1]
  IC50: 1.6 nM

## COc1cccc2c1nc(C(F)F)n2-c1nc(N2CCOCC2)nc(N2CCN(C(=S)SCC(=O)N3CCN(C4CCCC4)CC3)CC2)n1
[1]
  IC50: 2.5 nM

## COc1cccc2c1nc(C(F)F)n2-c1nc(N2CCOCC2)cc(N2CCN(C(=S)SCCN3CCOCC3)CC2)n1
[1]
  IC50: 81 nM

## COc1cccc2c1nc(C(F)F)n2-c1nc(N2CCOCC2)nc(N2CCN(C(=S)SCCN3CCCCC3)CC2)n1
[1]
  IC50: 42 nM

## COc1cccc2c1nc(C(F)F)n2-c1nc(N2CCOCC2)cc(N2CCN(C(=S)SCC(=O)NC3CCC3)CC2)n1
[1]
  IC50: 3.3 nM

## COc1cccc2c1nc(C(F)F)n2-c1nc(N2CCOCC2)cc(N2CCN(C(=S)SCC(=O)N3CCOCC3)CC2)n1
[1]
  IC50: 1.2 nM
[3]
  IC50: > 50 nM
HCT-116
  IC50: 1530 nM
U-87 MG [2]
  IC50: 1220 nM
[4]
  IC50: > 50 nM
[5]
  IC50: 35 nM

## COc1cccc2c1nc(C(F)F)n2-c1nc(N2CCOCC2)nc(N2CCN(C(=S)SCC(=O)N3CCOCC3)CC2)n1
[1]
  IC50: 0.7 nM
HCT-116
  IC50: 1110 nM
U-87 MG [2]
  IC50: 600 nM

## CCN(CC)CCSC(=S)N1CCN(c2nc(N3CCOCC3)nc(-n3c(C(F)F)nc4c(OC)cccc43)n2)CC1
[1]
  IC50: 38 nM

## COc1cccc2c1nc(C(F)F)n2-c1nc(N2CCOCC2)nc(N2CCN(C(=S)SCC(=O)N(C)C)CC2)n1
[1]
  IC50: 0.8 nM
HCT-116
  IC50: 2780 nM
U-87 MG [2]
  IC50: 1100 nM

## COc1cccc2c1nc(C(F)F)n2-c1nc(N2CCOCC2)nc(N2CCN(C(=S)SCCN3CCN(C)CC3)CC2)n1
[1]
  IC50: 9.1 nM

## COc1cccc2c1nc(C(F)F)n2-c1nc(N2CCOCC2)nc(N2CCN(C(=S)SCC(=O)NC3CCCCC3)CC2)n1
[1]
  IC50: 5.1 nM

## COc1cccc2c1nc(C(F)F)n2-c1nc(N2CCOCC2)nc(N2CCN(C(=S)SCCN3CCCC3)CC2)n1
[1]
  IC50: 20 nM

## COc1cccc2c1nc(C(F)F)n2-c1nc(N2CCOCC2)nc(N2CCN(C(=S)SCC(N)=O)CC2)n1
[1]
  IC50: 1.6 nM

## COc1cccc2c1nc(C(F)F)n2-c1nc(N2CCOCC2)nc(N2CCN(C(=S)SCCN(C)C)CC2)n1
[1]
  IC50: 63 nM

## COc1cccc2c1nc(C(F)F)n2-c1nc(N2CCOCC2)cc(N2CCN(C(=S)SCC(=O)NC3CC3)CC2)n1
[1]
  IC50: 2.7 nM

## COc1cccc2c1nc(C(F)F)n2-c1nc(N2CCOCC2)nc(N2CCN(C(=S)SCCN3CCOCC3)CC2)n1
[1]
  IC50: 29 nM
